Assay results published in ChEMBL document CHEMBL1949525, “Boranophosphate isoster controls P2Y-receptor subtype selectivity and metabolic stability of dinucleoside polyphosphate analogues” (J Med Chem, 2012).
The source made the active and inactive calls. The calls are words filed in the database; no cut-off is given here.

How the values were obtained:
[1] = Stability of the compound assessed as human e-NPP1-mediated hydrolysis at pH 8.5 after 20 mins by HPLC analysis; assay type: ADME; conditions: buffer, pH 8.5, 20 min; for Drug degradation: 20 min
How it was run: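 Human NPP1 preparation preincubated 3 min at 37 °C in 1 mM CaCl2, 200 mM NaCl, 10 mM KCl, 100 mM Tris, pH 8.5. Started with 0.2 mM dinucleotide solution (added volume) and stopped after 20 min in ice-cold perchloric acid. Neutralised with KOH, then NMP formation followed by HPLC. Percent substrate hydrolysed is the mean of two experiments run in triplicate.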

P2Y purinoceptor 1 = P2Y purinoceptor 1 (Meleagris gallopavo, UniProt P49652); assay: Agonist activity at turkey P2Y purinoceptor 1 expressed in human 1321N1 cells assessed as increase in intracellular calcium concentration by spectrofluorimetry; assay type: functional, cell-based
Chain of P2Y purinoceptor 1 (P49652 whole entry): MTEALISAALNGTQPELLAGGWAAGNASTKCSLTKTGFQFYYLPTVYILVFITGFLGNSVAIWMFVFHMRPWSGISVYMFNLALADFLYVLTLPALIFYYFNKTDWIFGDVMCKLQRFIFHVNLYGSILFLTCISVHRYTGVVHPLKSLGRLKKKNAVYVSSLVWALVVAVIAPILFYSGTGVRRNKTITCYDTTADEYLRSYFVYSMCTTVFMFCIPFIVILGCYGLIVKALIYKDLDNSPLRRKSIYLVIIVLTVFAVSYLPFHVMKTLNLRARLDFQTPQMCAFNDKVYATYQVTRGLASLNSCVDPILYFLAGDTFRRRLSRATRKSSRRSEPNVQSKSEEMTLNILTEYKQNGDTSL

P2Y purinoceptor 2 [2] = target: T1, P2Y purinoceptor 2 (Homo sapiens, UniProt P41231); assay: Agonist activity at human P2Y purinoceptor 2 expressed in human 1321N1 cells assessed as increase in intracellular calcium concentration by spectrofluorimetry; assay type: functional, cell-based
T1 sequence (P41231 whole entry): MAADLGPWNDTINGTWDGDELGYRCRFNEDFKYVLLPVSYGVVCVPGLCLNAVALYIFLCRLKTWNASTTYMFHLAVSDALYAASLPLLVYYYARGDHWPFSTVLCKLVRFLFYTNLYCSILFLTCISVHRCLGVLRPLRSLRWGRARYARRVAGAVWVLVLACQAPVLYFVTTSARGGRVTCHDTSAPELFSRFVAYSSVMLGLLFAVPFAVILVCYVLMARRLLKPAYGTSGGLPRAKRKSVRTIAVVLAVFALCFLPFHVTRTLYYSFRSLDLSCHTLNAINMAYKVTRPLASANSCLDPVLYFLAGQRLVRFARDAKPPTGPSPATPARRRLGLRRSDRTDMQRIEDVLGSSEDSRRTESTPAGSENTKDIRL

P2Y purinoceptor 6 = P2Y purinoceptor 6 (Rattus norvegicus, UniProt Q63371); assay: Agonist activity at rat P2Y purinoceptor 6 expressed in human 1321N1 cells assessed as increase in intracellular calcium concentration by spectrofluorimetry; assay type: functional, cell-based
Chain of P2Y purinoceptor 6 (Q63371 whole entry): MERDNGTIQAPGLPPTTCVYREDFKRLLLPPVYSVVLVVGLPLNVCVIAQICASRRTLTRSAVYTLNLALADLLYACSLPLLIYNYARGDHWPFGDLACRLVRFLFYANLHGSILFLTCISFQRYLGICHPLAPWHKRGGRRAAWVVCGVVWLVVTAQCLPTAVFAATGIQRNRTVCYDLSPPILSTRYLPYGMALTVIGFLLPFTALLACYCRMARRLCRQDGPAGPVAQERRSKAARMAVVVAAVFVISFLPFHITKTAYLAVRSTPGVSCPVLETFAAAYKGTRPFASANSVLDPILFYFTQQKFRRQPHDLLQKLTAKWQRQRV
How it was run: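 1321N1 astrocytoma cells lacking endogenous P2Y receptors, stably transfected with turkey P2Y1, human P2Y2, human P2Y4 or rat P2Y6, grown in DMEM with 5% FBS, penicillin/streptomycin and 500 µg/mL G-418. Fura-2-loaded cell suspensions were exposed at 37 °C in 10 mM Hepes-buffered saline, pH 7.4, with 1 mM CaCl2 and 1 mM MgCl2. Peak [Ca2+]i rise by dual-excitation spectrofluorometry across concentrations; EC50 from curve fits; three experiments on separate days per subtype.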

[3] = target: P2Y purinoceptor 1 (Meleagris gallopavo) (UniProt P49652); assay: Antagonist activity at turkey P2Y purinoceptor 1 expressed in human 1321N1 cells assessed as inhibition of 2-Sme-ADP-induced increase in intracellular calcium concentration by spectrofluorimetry; assay type: functional, cell-based
Chain of P2Y purinoceptor 1 (Meleagris gallopavo) (P49652 whole entry): as the sequence (P49652 whole entry) above
How it was run: (§1)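 Fura-2-loaded 1321N1 transfectants (turkey P2Y1, human P2Y2/P2Y4, rat P2Y6) in Hepes-buffered saline, pH 7.4, at 37 °C. Analogues were tested against equimolar reference agonist: 2-MeS-ADP for P2Y1, UTP for P2Y2/4, UDP for P2Y6. Blockade of the [Ca2+]i rise was followed by dual-excitation spectrofluorometry.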

P2Y purinoceptor 4 [4] = target: T2, P2Y purinoceptor 4 (Homo sapiens, UniProt P51582); assay: Antagonist activity at human P2Y purinoceptor 4 expressed in human 1321N1 cells assessed as inhibition of UTP-induced increase in intracellular calcium concentration by spectrofluorimetry; assay type: functional, cell-based; how it was run: as §1
T2 sequence (P51582 whole entry): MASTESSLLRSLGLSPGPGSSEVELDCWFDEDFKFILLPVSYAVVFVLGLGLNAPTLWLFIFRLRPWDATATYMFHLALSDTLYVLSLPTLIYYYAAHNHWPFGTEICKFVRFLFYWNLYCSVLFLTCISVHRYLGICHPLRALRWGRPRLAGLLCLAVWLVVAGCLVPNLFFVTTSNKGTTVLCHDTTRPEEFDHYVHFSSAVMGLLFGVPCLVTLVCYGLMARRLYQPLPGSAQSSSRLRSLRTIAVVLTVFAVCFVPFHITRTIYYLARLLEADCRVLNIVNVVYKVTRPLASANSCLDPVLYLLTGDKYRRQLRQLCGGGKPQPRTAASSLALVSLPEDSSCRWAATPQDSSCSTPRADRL

[5] = target: P2Y purinoceptor 6 (Rattus norvegicus) (UniProt Q63371); assay: Antagonist activity at rat P2Y purinoceptor 6 expressed in human 1321N1 cells assessed as inhibition of UDP-induced increase in intracellular calcium concentration by spectrofluorimetry; assay type: functional, cell-based; how it was run: as §1
Chain of P2Y purinoceptor 6 (Rattus norvegicus) (Q63371 whole entry): as the sequence (Q63371 whole entry) above

P2Y purinoceptor 2 [6] = target: T1, P2Y purinoceptor 2; assay: Antagonist activity at human P2Y purinoceptor 2 expressed in human 1321N1 cells assessed as inhibition of UTP-induced increase in intracellular calcium concentration by spectrofluorimetry; assay type: functional, cell-based; how it was run: as §1
P2Y purinoceptor 4 [7] = target: T2, P2Y purinoceptor 4; assay: Agonist activity at human P2Y purinoceptor 4 expressed in human 1321N1 cells assessed as increase in intracellular calcium concentration by spectrofluorimetry; assay type: functional, cell-based
How it was run: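 1321N1 astrocytoma cells (no endogenous P2Y receptors) stably expressing hP2Y4, grown in DMEM with 5% FBS, penicillin/streptomycin and 500 μg/mL G-418. Fura-2-loaded cell suspensions; compounds applied at various concentrations, 37 °C, 10 mM Hepes-buffered saline pH 7.4 with 1 mM CaCl2/MgCl2. Peak [Ca2+]i rise by dual-excitation fluorometry gives EC50; UTP reference agonist; three experiments on separate days.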

Row | SMILES | EC50 (P2Y purinoceptor 1; read-out: EC50) | Drug degradation [1] | EC50 (P2Y purinoceptor 6; read-out: EC50) | Activity [3] | Activity (P2Y purinoceptor 4 [4]) | Activity [5] | Activity (P2Y purinoceptor 2 [6]) | further results
1 | Nc1ncnc2c1ncn2[C@@H]1O[C@H](COP(=O)(O)OP(=O)(O)OP(=O)(O)OP(=O)(O)OP(=O)(O)OC[C@H]2O[C@@H](n3cnc4c(N)ncnc43)[C@H](O)[C@@H]2O)[C@@H](O)[C@H]1O | – | – | – | – | – | – | – | Stability [1]: Unstable
2 | BP(=O)(OP(=O)(O)OC[C@H]1O[C@@H](n2cnc3c(N)ncnc32)[C@H](O)[C@@H]1O)OP(=O)(O)OP(=O)(O)OC[C@H]1O[C@@H](n2cnc3c(N)ncnc32)[C@H](O)[C@@H]1O.CCCCN(CCCC)CCCC.CCCCN(CCCC)CCCC.CCCCN(CCCC)CCCC.CCCCN(CCCC)CCCC (stereo in doubt; 6B) | 4.3 µM | 2.1% | – | – | – | – | – | –
3 | BP(=O)(OP(=O)(O)OC[C@H]1O[C@@H](n2ccc(=O)[nH]c2=O)[C@H](O)[C@@H]1O)OP(=O)(O)OP(=O)(O)OC[C@H]1O[C@@H](n2ccc(=O)[nH]c2=O)[C@H](O)[C@@H]1O.CCCCN(CCCC)CCCC.CCCCN(CCCC)CCCC.CCCCN(CCCC)CCCC.CCCCN(CCCC)CCCC (stereo in doubt; 7B) | – | 3.5% | 0.98 µM | – | – | – | – | EC50 (P2Y purinoceptor 2 [2]; 1321-n1): Not Active
4 | BP(=O)(OP(=O)(O)OC[C@H]1O[C@@H](n2cnc3c(N)ncnc32)[C@H](O)[C@@H]1O)OP(=O)(O)OP(=O)(O)OC[C@H]1O[C@@H](n2ccc(=O)[nH]c2=O)[C@H](O)[C@@H]1O.CCCCN(CCCC)CCCC.CCCCN(CCCC)CCCC.CCCCN(CCCC)CCCC.CCCCN(CCCC)CCCC (stereo in doubt; 8B) [listing 1 of 2 here] | 6.9 µM | 2.1% | 1.92 µM | – | – | – | – | EC50 (P2Y purinoceptor 2 [2]; read-out: EC50): 64.2 µM
5 | BP(=O)(OP(=O)(O)OC[C@H]1O[C@@H](n2cnc3c(N)ncnc32)[C@H](O)[C@@H]1O)OP(=O)(O)OP(=O)(O)OC[C@H]1O[C@@H](n2ccc(=O)[nH]c2=O)[C@H](O)[C@@H]1O.CCCCN(CCCC)CCCC.CCCCN(CCCC)CCCC.CCCCN(CCCC)CCCC.CCCCN(CCCC)CCCC (stereo in doubt; 8B) [listing 2 of 2 here] | – | – | – | inactive | inactive | inactive | inactive | –
6 | BP(=O)(OP(=O)(O)OC[C@H]1O[C@@H](n2ccc(=O)[nH]c2=O)[C@H](O)[C@@H]1O)OP(=O)(O)OP(=O)(O)OC[C@H]1O[C@@H](n2cnc3c(N)ncnc32)[C@H](O)[C@@H]1O.CCCCN(CCCC)CCCC.CCCCN(CCCC)CCCC.CCCCN(CCCC)CCCC.CCCCN(CCCC)CCCC (stereo in doubt; 9B) [listing 1 of 2 here] | 0.81 µM | 3.3% | 11.7 µM | – | – | – | – | EC50 (P2Y purinoceptor 2 [2]; 1321-n1): Not Active
7 | BP(=O)(OP(=O)(O)OC[C@H]1O[C@@H](n2ccc(=O)[nH]c2=O)[C@H](O)[C@@H]1O)OP(=O)(O)OP(=O)(O)OC[C@H]1O[C@@H](n2cnc3c(N)ncnc32)[C@H](O)[C@@H]1O.CCCCN(CCCC)CCCC.CCCCN(CCCC)CCCC.CCCCN(CCCC)CCCC.CCCCN(CCCC)CCCC (stereo in doubt; 9B) [listing 2 of 2 here] | – | – | – | inactive | inactive | inactive | inactive | –
8 | BP(=O)(OC[C@H]1O[C@@H](n2cnc3c(N)ncnc32)[C@H](O)[C@@H]1O)OP(=O)(O)OP(=O)(O)OC[C@H]1O[C@@H](n2cnc3c(N)ncnc32)[C@H](O)[C@@H]1O.CCCCN(CCCC)CCCC.CCCCN(CCCC)CCCC.CCCCN(CCCC)CCCC (stereo in doubt; 10A) [listing 1 of 2 here] | 0.76 µM | 0% | – | – | – | – | – | EC50 (P2Y purinoceptor 2 [2]; 1321-n1): Not Active; EC50 (P2Y purinoceptor 4 [7]; 1321-n1): Not Active; EC50 (P2Y purinoceptor 6; 1321-n1): Not Active
9 | BP(=O)(OC[C@H]1O[C@@H](n2cnc3c(N)ncnc32)[C@H](O)[C@@H]1O)OP(=O)(O)OP(=O)(O)OC[C@H]1O[C@@H](n2cnc3c(N)ncnc32)[C@H](O)[C@@H]1O.CCCCN(CCCC)CCCC.CCCCN(CCCC)CCCC.CCCCN(CCCC)CCCC (stereo in doubt; 10A) [listing 2 of 2 here] | – | – | – | inactive | inactive | inactive | inactive | –
10 | BP(=O)(OC[C@H]1O[C@@H](n2cnc3c(N)ncnc32)[C@H](O)[C@@H]1O)OP(=O)(O)OP(=O)(O)OC[C@H]1O[C@@H](n2cnc3c(N)ncnc32)[C@H](O)[C@@H]1O.CCCCN(CCCC)CCCC.CCCCN(CCCC)CCCC.CCCCN(CCCC)CCCC (stereo in doubt; 10B) [listing 1 of 2 here] | 0.8 µM | 4.4% | – | – | – | – | – | –
11 | BP(=O)(OC[C@H]1O[C@@H](n2cnc3c(N)ncnc32)[C@H](O)[C@@H]1O)OP(=O)(O)OP(=O)(O)OC[C@H]1O[C@@H](n2cnc3c(N)ncnc32)[C@H](O)[C@@H]1O.CCCCN(CCCC)CCCC.CCCCN(CCCC)CCCC.CCCCN(CCCC)CCCC (stereo in doubt; 10B) [listing 2 of 2 here] | – | – | – | inactive | inactive | inactive | inactive | –
12 | BP(=O)(OC[C@H]1O[C@@H](n2ccc(=O)[nH]c2=O)[C@H](O)[C@@H]1O)OP(=O)(O)OP(=O)(O)OC[C@H]1O[C@@H](n2ccc(=O)[nH]c2=O)[C@H](O)[C@@H]1O.CCCCN(CCCC)CCCC.CCCCN(CCCC)CCCC.CCCCN(CCCC)CCCC (stereo in doubt; 11A) [listing 1 of 2 here] | 4.4 µM | 0% | 0.72 µM | – | – | – | – | EC50 (P2Y purinoceptor 2 [2]; 1321-n1): Not Active; EC50 (P2Y purinoceptor 4 [7]; 1321-n1): Not Active
13 | BP(=O)(OC[C@H]1O[C@@H](n2ccc(=O)[nH]c2=O)[C@H](O)[C@@H]1O)OP(=O)(O)OP(=O)(O)OC[C@H]1O[C@@H](n2ccc(=O)[nH]c2=O)[C@H](O)[C@@H]1O.CCCCN(CCCC)CCCC.CCCCN(CCCC)CCCC.CCCCN(CCCC)CCCC (stereo in doubt; 11A) [listing 2 of 2 here] | – | – | – | inactive | inactive | inactive | inactive | –
14 | BP(=O)(OC[C@H]1O[C@@H](n2ccc(=O)[nH]c2=O)[C@H](O)[C@@H]1O)OP(=O)(O)OP(=O)(O)OC[C@H]1O[C@@H](n2ccc(=O)[nH]c2=O)[C@H](O)[C@@H]1O.CCCCN(CCCC)CCCC.CCCCN(CCCC)CCCC.CCCCN(CCCC)CCCC (stereo in doubt; 11B) | – | 6% | 0.3 µM | – | – | – | – | –
15 | BP(=O)(OC[C@H]1O[C@@H](n2cnc3c(N)ncnc32)[C@H](O)[C@@H]1O)OP(=O)(O)OP(=O)(O)OP(=O)(O)OC[C@H]1O[C@@H](n2cnc3c(N)ncnc32)[C@H](O)[C@@H]1O.CCCCN(CCCC)CCCC.CCCCN(CCCC)CCCC.CCCCN(CCCC)CCCC.CCCCN(CCCC)CCCC (stereo in doubt; 12A) | – | – | – | inactive | inactive | inactive | inactive | –
16 | BP(=O)(OC[C@H]1O[C@@H](n2cnc3c(N)ncnc32)[C@H](O)[C@@H]1O)OP(=O)(O)OP(=O)(O)OP(=O)(O)OC[C@H]1O[C@@H](n2cnc3c(N)ncnc32)[C@H](O)[C@@H]1O.CCCCN(CCCC)CCCC.CCCCN(CCCC)CCCC.CCCCN(CCCC)CCCC.CCCCN(CCCC)CCCC (stereo in doubt; 12B) [listing 1 of 2 here] | 6.9 µM | 17% | – | – | – | – | – | EC50 (P2Y purinoceptor 2 [2]; read-out: EC50): 64.2 µM
17 | BP(=O)(OC[C@H]1O[C@@H](n2cnc3c(N)ncnc32)[C@H](O)[C@@H]1O)OP(=O)(O)OP(=O)(O)OP(=O)(O)OC[C@H]1O[C@@H](n2cnc3c(N)ncnc32)[C@H](O)[C@@H]1O.CCCCN(CCCC)CCCC.CCCCN(CCCC)CCCC.CCCCN(CCCC)CCCC.CCCCN(CCCC)CCCC (stereo in doubt; 12B) [listing 2 of 2 here] | – | – | – | inactive | inactive | inactive | inactive | –
18 | BP(=O)(OC[C@H]1O[C@@H](n2ccc(=O)[nH]c2=O)[C@H](O)[C@@H]1O)OP(=O)(O)OP(=O)(O)OP(=O)(O)OC[C@H]1O[C@@H](n2ccc(=O)[nH]c2=O)[C@H](O)[C@@H]1O.CCCCN(CCCC)CCCC.CCCCN(CCCC)CCCC.CCCCN(CCCC)CCCC.CCCCN(CCCC)CCCC (stereo in doubt; 13A) | – | 3.5% | 36.1 µM | – | – | – | – | EC50 (P2Y purinoceptor 1; 1321-n1): Not Active; EC50 (P2Y purinoceptor 4 [7]; read-out: EC50): 9.4 µM
19 | BP(=O)(OC[C@H]1O[C@@H](n2ccc(=O)[nH]c2=O)[C@H](O)[C@@H]1O)OP(=O)(O)OP(=O)(O)OP(=O)(O)OC[C@H]1O[C@@H](n2ccc(=O)[nH]c2=O)[C@H](O)[C@@H]1O.CCCCN(CCCC)CCCC.CCCCN(CCCC)CCCC.CCCCN(CCCC)CCCC.CCCCN(CCCC)CCCC (stereo in doubt; 13B) | – | 11.3% | 3.9 µM | – | – | – | – | EC50 (P2Y purinoceptor 2 [2]; read-out: EC50): 24.6 µM; EC50 (P2Y purinoceptor 4 [7]; read-out: EC50): 16.8 µM
